From PubChem
tolC growth inh: growth inhibitors of E. coli BW25113 tolC mutant; OD615; growth inhibition, % at 10 µM (by protocol); 2.2% of 65,000 active;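 active = growth inhibition at or above a cutoff equal to the mean over every tested compound plus 3 SD, cut at about 60% in these data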;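 also: growth measured after 20 h incubation at 37 °C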
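Test system: tolC-deleted E. coli BW25113 | Medium: LB with kanamycin 50 µg/mL | Compound dosing: Single concentration, 10 µM final per compound | Schedule: 37 °C, 20 h exposure | Measured by: OD at 615 nm | Evaluation: Percent growth inhibition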
Ecoli WT expand: E. coli BW25113 growth inhibition, expanded screen; OD600 absorbance; growth inhibition, % at 100 µM; 0.15% of 98,000 active;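 active = growth inhibition above about 50% at one test dose, limit read from the data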;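 also: growth measured after 20 h incubation at 37 °C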
Pyk2 oligo antag: Pyk2 (human) oligomerization antagonism. AID 1347419. 0.83% of 99,000 active. z-score (the deposit names both 25 µM and 10 µM). Q14289. Q293 cells, Pyk2 FERM NanoBiT luminescence; stronger effect = lower value;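 active = Z-score of -3 or lower, scaled per plate to the spread of control and sample wells; inactive = z-score above -3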;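 also: negative z-score means lost luminescence so less FERM oligomerization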
Target sequence (Q14289 whole entry, looked up): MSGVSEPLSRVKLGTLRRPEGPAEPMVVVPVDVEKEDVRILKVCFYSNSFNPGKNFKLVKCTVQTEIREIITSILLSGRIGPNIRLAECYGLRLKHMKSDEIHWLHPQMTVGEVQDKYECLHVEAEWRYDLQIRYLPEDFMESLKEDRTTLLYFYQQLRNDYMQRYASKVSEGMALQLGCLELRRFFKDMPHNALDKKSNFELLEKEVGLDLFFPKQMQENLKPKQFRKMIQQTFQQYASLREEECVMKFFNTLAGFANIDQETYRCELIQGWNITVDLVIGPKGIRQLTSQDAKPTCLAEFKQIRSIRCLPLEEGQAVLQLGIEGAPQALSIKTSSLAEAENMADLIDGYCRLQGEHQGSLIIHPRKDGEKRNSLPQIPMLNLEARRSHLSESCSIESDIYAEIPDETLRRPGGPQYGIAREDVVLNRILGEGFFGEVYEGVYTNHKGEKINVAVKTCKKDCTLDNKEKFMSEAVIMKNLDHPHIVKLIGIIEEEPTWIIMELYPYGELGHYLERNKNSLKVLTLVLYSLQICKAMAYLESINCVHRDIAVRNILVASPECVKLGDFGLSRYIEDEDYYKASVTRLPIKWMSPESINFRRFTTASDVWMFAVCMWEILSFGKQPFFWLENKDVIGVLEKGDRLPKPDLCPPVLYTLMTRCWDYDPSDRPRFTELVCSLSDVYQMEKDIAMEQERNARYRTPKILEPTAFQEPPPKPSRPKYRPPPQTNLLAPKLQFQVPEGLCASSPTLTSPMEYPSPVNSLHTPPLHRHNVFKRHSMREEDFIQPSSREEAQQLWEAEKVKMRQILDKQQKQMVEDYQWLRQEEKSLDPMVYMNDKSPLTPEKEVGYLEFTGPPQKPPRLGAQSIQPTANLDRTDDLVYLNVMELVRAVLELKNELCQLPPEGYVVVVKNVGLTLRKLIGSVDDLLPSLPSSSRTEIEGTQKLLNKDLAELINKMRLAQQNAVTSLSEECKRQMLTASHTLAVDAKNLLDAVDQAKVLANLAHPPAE
Cav32 inh: human Cav3.2 channel inhibition, primary screen; B-score at 10 µM; 4% of 100,000 active; Cav3.2-expressing cells, Fluo-4 calcium fluorescence FDSS; stronger effect = lower value; O95180;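 active = single-dose well whose peak fluorescence ratio is a statistical outlier from its plate by either plate-standardised score or position-corrected B-score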
PostGolgi ctrl: growth of the yeast control strain, post-Golgi counter-screen; efflux-deficient yeast background strain, growth absorbance A615, 16 h; inhibition, % at 10 µM; 5% of 98,000 active; AID 738
PostGolgi yeast: growth inhibition of a yeast mutant, post-Golgi transport screen. 0.9% of 98,000 active. post-Golgi transport phenotypic cell assay. inhibition, % at 10 µM. AID 739;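 also: yeast cells grown in 1536-well plates; yeast grown about 18 h at 30C before absorbance read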
Each line names hits and unclear results; the compound was inactive in the other large screens. In the library only some 8.7% were active in any assay of this set; here they are far more common. Rule as the data show it, unless noted: active = inhibition above about 30%; inactive = the rest.

Cc1ccc(S(=O)(=O)Nc2ccc(-c3nnc(SCC#N)n3C)cc2)cc1	none
O=C(NCCN1CCOCC1)N1c2ccccc2Sc2ccccc21	none (no result: tolC growth inh)
COc1ccc(NC(=O)C(=O)N2N=C(C(C)C)CC2(O)C(F)(F)F)cc1 (stereo not drawn)	none (no result: tolC growth inh)
CC1(C)CC(=O)C2=C(C1)N(c1cccc(Cl)c1)C(=O)NC2(C(F)(F)F)C(F)(F)F	none (no result: tolC growth inh, Ecoli WT expand, Cav32 inh, PostGolgi ctrl, PostGolgi yeast)
COc1ccc(NC(=O)N2CCCC(c3nc(-c4ccc(C(C)C)cc4)no3)C2)cc1 (stereo not drawn)	tolC growth inh 62
O=C(C1COc2ccccc2O1)N1CCc2ccccc2C1 (stereo not drawn)	none (no result: tolC growth inh, Ecoli WT expand, PostGolgi ctrl, PostGolgi yeast)
O=C(CCCCCN1C(=O)CCC1=O)Nc1ccc(Cl)c(C(F)(F)F)c1	none (no result: tolC growth inh)
COc1ccccc1-c1noc(CCC(=O)Nc2ccccc2Cl)n1	none
O=C1c2ccccc2C(=O)N1CCc1nc(-c2ccncc2)no1	none (no result: tolC growth inh)
CCn1ncc(Br)c1C(=O)N(C)C12CC3CC(CC(C3)C1)C2	Cav32 inh -5.1
Cc1c(Cl)cccc1NC(=S)NCc1ccccc1	none (no result: tolC growth inh, Ecoli WT expand, PostGolgi ctrl, PostGolgi yeast)
S=C(Nc1ccccc1)Nc1nc2ccccc2n1CCOc1ccccc1	PostGolgi ctrl 32 (no result: tolC growth inh)
O=C(NCCc1ccccc1)c1cnn2c(C(F)F)cc(C3CC3)nc12	PostGolgi ctrl 39.0
CCOC(=O)C1=C(CSc2n[nH]c(N)n2)NC(=O)NC1C (stereo not drawn)	none
CCC(C)[C@H](NC(=O)OC(C)(C)C)C(=O)N/N=C/c1cccc2nccnc12 (stereo partly drawn)	none (no result: tolC growth inh)
O=C(c1ccc2c(=O)n(C3CCCC3)c(=S)[nH]c2c1)N1CCN(C2CCCCC2)CC1	tolC growth inh 67.6 (no result: Cav32 inh)
COc1ccc(-c2nnc3sc(-c4c(OC)cccc4OC)nn23)cc1	none (no result: Ecoli WT expand, Pyk2 oligo antag, Cav32 inh, PostGolgi ctrl, PostGolgi yeast)
O=C(CSc1nnc2c3ccccc3c3ccccc3c2n1)Nc1ccccc1	PostGolgi ctrl 45 (no result: tolC growth inh, Pyk2 oligo antag, Cav32 inh)
COc1cc2c3nnc(-c4ccc(F)cc4)c-3cn(Cc3cccc(C)c3)c2cc1OC	Cav32 inh -3.6 (no result: tolC growth inh, Pyk2 oligo antag)
COc1cc(C2C(C(=O)c3ccc(C)o3)=C(O)C(=O)N2c2cc(C)on2)cc(Br)c1O (stereo not drawn)	tolC growth inh 65
CCC(C)N1CC(C(=O)O)CC1=O (stereo not drawn)	none (no result: tolC growth inh)
COc1ccc(C)cc1C(=O)CCC(=O)Nc1ccccc1N1CCOCC1	none
Cc1[nH]n(-c2ccccc2)c(=O)c1C(c1ccc(O)c([N+](=O)[O-])c1)c1c(C)[nH]n(-c2ccccc2)c1=O	none (no result: tolC growth inh, Ecoli WT expand, PostGolgi ctrl, PostGolgi yeast)
Nc1cnc(CNc2ccccc2Cl)cn1	none (no result: tolC growth inh, Ecoli WT expand, Pyk2 oligo antag, PostGolgi ctrl, PostGolgi yeast)
Cc1ccc(N2C(=O)[C@@H]3[C@H](C2=O)[C@H]2C=CC=NN2[C@@H]3C(=O)Nc2ccc(Cl)cc2)cc1	none (no result: tolC growth inh)
CCOC(=O)Nc1sc(=S)n(C)c1C	none
O=C(COC(=O)[C@H](Cc1c[nH]c2ccccc12)NC(=O)c1cccs1)NCc1ccccc1	none (no result: tolC growth inh, Ecoli WT expand, Cav32 inh, PostGolgi ctrl, PostGolgi yeast)
O=C(Nc1ccc2c(c1)CCC2)C1CCN(c2c3c(nc4ncnn24)CCC3)CC1	Cav32 inh 2.82
Brc1ccc(-c2nc(-c3ccccc3)no2)o1	tolC growth inh 98
Cc1ccc2c(CC(=O)OCc3nc(N)nc(Nc4ccccc4C)n3)coc2c1	tolC growth inh 72, PostGolgi ctrl 36
COc1ccc(S(=O)(=O)Nc2cc(C)c(O)c(S(=O)(=O)c3ccccc3)c2)cc1	Cav32 inh -5.1
CCOc1cc(S(=O)(=O)N2CCN(c3ccc(F)cc3)CC2)c(OCC)cc1-n1cnnn1	PostGolgi ctrl 82
CCn1cc(C(=O)O)c(=O)c2cc3c(cc21)OCO3	tolC growth inh 100.0 (no result: Ecoli WT expand, Pyk2 oligo antag, Cav32 inh, PostGolgi ctrl, PostGolgi yeast)
COc1cc2c(cc1NC(=O)CN1C(=O)NC3(CCc4ccccc43)C1=O)oc1ccccc12 (stereo not drawn)	PostGolgi ctrl 38
COc1ccc(CCNC(=O)CSc2nc(N)c3c(C)c(C)oc3n2)cc1OC	none
CCCCN(CCCC)C(=O)c1nsnc1-c1ccccc1O	none (no result: tolC growth inh)
CC1CCC(NC(=O)C2CCN(c3cnccn3)CC2)CC1 (stereo not drawn)	none
Cc1oc2c(c1C(=O)Nc1ccc(C(=O)O)cc1)CCCC2	none (no result: tolC growth inh)
Cn1c(=O)c2c3c(sc2n2c(SCc4ccc5c(c4)OCO5)nnc12)COC(C)(C)C3	none (no result: Ecoli WT expand, Pyk2 oligo antag, Cav32 inh, PostGolgi ctrl, PostGolgi yeast)
Cc1cc(C(=O)CSc2n[nH]c(-c3ccccc3F)n2)c(C)n1Cc1cccs1	PostGolgi ctrl 33 (no result: tolC growth inh)
O=c1c2cnn(-c3ccc(F)cc3)c2ncn1Cc1ccccc1	none (no result: tolC growth inh, Ecoli WT expand, PostGolgi ctrl, PostGolgi yeast)
C=CCN1C(=O)C2(/C(=C(\O)c3ccc4c(c3)OCCO4)C(=O)C(=O)N2CCCOC)c2ccccc21 (stereo not drawn)	PostGolgi ctrl 41
O=C(c1cc2c(ccc3ccccc32)o1)N1CCN(c2ncc(C(F)(F)F)cc2Cl)CC1	none (no result: tolC growth inh)
COC(=O)c1ccccc1S(=O)(=O)N(Cc1ccco1)Cc1cc2cc(OC)ccc2[nH]c1=O	none
O=C(CC1NC(=O)NC1=O)Nc1ccc(Cl)cc1 (stereo not drawn)	none (no result: tolC growth inh)
Cc1cc(C(F)F)n2ncc(C(=O)NCCc3ccc(Cl)cc3)c2n1	PostGolgi ctrl 49.3 (no result: tolC growth inh)
CC(C)SC1=NC(C)(C)C=C(/C=C/c2ccc(Cl)cc2Cl)N1	none (no result: tolC growth inh)
CCCC[C@@H]1CCCO[C@@](C(=O)NCc2ccc(C)o2)(C(F)(F)F)C1	none (no result: tolC growth inh, Ecoli WT expand, Pyk2 oligo antag, PostGolgi ctrl, PostGolgi yeast)
Cc1cc(C)c2c(-n3cccc3)c(C(=O)NNS(=O)(=O)c3ccc(Br)cc3)sc2n1	Cav32 inh -4.7 (no result: tolC growth inh)
CC1CCCN(c2nc3ccccc3nc2C(C#N)S(=O)(=O)c2cccs2)C1 (stereo not drawn)	Cav32 inh -5.86 (no result: tolC growth inh)
O=C(c1ccccc1)N1CC(COc2ccccc2)OC(c2cccnc2)O1 (stereo not drawn)	PostGolgi ctrl 30.8, PostGolgi yeast 47.8 (no result: Cav32 inh)
C#Cc1ccc2c(c1)COc1c3ccccc3nn1-2	none (no result: tolC growth inh, Ecoli WT expand, Pyk2 oligo antag, PostGolgi ctrl, PostGolgi yeast)
CC1=C(C(=O)Nc2ccccc2F)C(c2ccsc2)C2=C(CC(c3ccccc3)CC2=O)N1 (stereo not drawn)	Cav32 inh -6.5 (no result: tolC growth inh)
NC(=O)CSc1nc2cc3c(cc2c(=O)n1CCCC(=O)NCc1ccc2c(c1)OCO2)OCO3	none (no result: tolC growth inh)
CCc1ccc(C(=O)Cn2ncc(Cl)c(Cl)c2=O)cc1	none (no result: tolC growth inh)
Cc1ccc(C(C(=O)NC2CCCCC2)N(C(=O)Cc2c[nH]c3ccccc23)c2ccccc2)o1 (stereo not drawn)	none (no result: tolC growth inh)
Cc1ccc(N=c2oc3cc(O)ccc3cc2C(N)=O)cc1	PostGolgi ctrl 58.3, PostGolgi yeast 30.0
Cc1ccc2cc3cc(C(=O)NCCC(C)C)oc3nc2c1	none
CSCC[C@H](NC(=O)c1nn(C)c(=O)c2ccccc12)c1nc2ccccc2[nH]1	none (no result: tolC growth inh)
O=C(Nc1ccc(Cl)cc1)[C@@H]1[C@@H]2C(=O)N(c3ccc(Cl)cc3Cl)C(=O)[C@@H]2[C@H]2C=CC=NN21	Cav32 inh -4.7 (no result: tolC growth inh, Pyk2 oligo antag)
Cc1cc(C(=O)CSc2nc3ccccc3o2)c(C)n1C1CC1	tolC growth inh 76
